These results are taken from ChEMBL document CHEMBL1131008, “Substituted halogenated arylsulfonamides: a new class of sigma receptor binding tumor imaging agents” (J Med Chem, 1998).

The experiment addresses Sigma 2 receptor. Nature of the experiment: Inhibition of [3H]-DTG binding to sigma-2 receptor of rat liver membranes with 1 uM dextrallorphan. Type of experiment: cell membranes, Membrane. A digest of the protocol:
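Rat liver membranes (150-200 µg protein) incubated with 5 nM [3H]DTG plus 1 µM dextrallorphan to mask sigma-1 sites, in 50 mM Tris-HCl pH 8.0, 120 min at 25 °C. […] Filtration assay. IC50 from curve fitting, converted to Ki via Cheng-Prusoff. Two or three experiments, each in duplicate.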

The structures appear in SMILES notation.

Compound `O=S(=O)(NCCN1CCCCC1)c1ccc(I)cc1` had a Ki of 206 nM. That is a sub-micromolar value.
The compound `CN(CCN1CCCCCC1)S(=O)(=O)c1ccc(I)cc1` yielded a Ki of 23.5 nM.
The same measure for `COc1ccc(S(=O)(=O)N(C)CCN2CCCCCC2)cc1I`: 337 nM; for `O=S(=O)(NCCN1CCCCCC1)c1ccc(I)cc1`: 189 nM.
`O=S(=O)(NCCN1CCCC1)c1ccc(I)cc1` gave a Ki of 1000 nM.
The same measure for `COc1ccc(S(=O)(=O)NCCN2CCCCC2)cc1I`: 449 nM; for `O=S(=O)(NCCN1CCCCCC1)c1ccc(Br)cc1`: 198 nM.
The same measure for `CCN(CC)CCNS(=O)(=O)c1ccc(Br)cc1`: 2830 nM; for `CCN(CC)CCNS(=O)(=O)c1ccc(I)cc1`: 2390 nM.
The compound `CN(CCN1CCCCCC1)S(=O)(=O)c1ccc(Br)cc1` had a Ki of 44.4 nM.
The same measure for `O=S(=O)(NCCN1CCCC1)c1ccc(Br)cc1`: 1490 nM; for `O=S(=O)(NCCN1CCCCC1)c1ccc(Br)cc1`: 459 nM.
